From ChEMBL document CHEMBL1154735, “A strategy to minimize reactive metabolite formation: discovery of (S)-4-(1-cyclopropyl-2-methoxyethyl)-6-[6-(difluoromethoxy)-2,5-dimethylpyridin-3-ylamino]-5-oxo-4,5-dihydropyrazine-2-carbonitrile as a potent, orally bioavailable corticotropin-releasing factor-1 receptor antagonist” (J Med Chem, 2009)
Values after ≈ are worked out from the molar mass of the structure shown.

Key:
[1] = Cmax in Beagle dog at 2 mg/kg, po dosed as aqueous suspension of 1% polysorbate 80 in 0.5% methylcellulose after 2 to 4 hrs by LC/MS/MS analysis; format: ADME, organism-based, Canis lupus familiaris; design: dose 2 mg/kg, route oral; settings: in vivo
[2] = Metabolic stability in human liver microsomes assessed as compound remaining at 3 uM after 10 mins by HPLC/UV/MS analysis; format: ADME, Microsome; settings: read-out: Stability
[3] = tested on: Rattus norvegicus; experiment: Ex vivo receptor occupancy of CRF1 receptor in Sprague-Dawley rat brain parietal assessed as inhibition of [125I]sauvagine binding at 0.56 mg/kg, po after 90 mins by autoradiography; format: functional; settings: 1.5 h
[4] = Half life in Sprague-Dawley rat at 2 mg/kg, iv by LC/MS/MS analysis; format: ADME, organism-based; design: dose 2 mg/kg, route intravenous; settings: in vivo
[5] = tested on: Rattus norvegicus; experiment: Toxicity in Sprague-Dawley rat at 175 mg/kg after 2 weeks; format: organism-based; design: dose 175 mg/kg; settings: in vivo, 336 h
[6] = tested on: Rattus norvegicus; experiment: Anxiolytic activity in Sprague-Dawley rat assessed as decrease in exit latency at 3 mg/kg, po after 60 mins by defensive withdrawal test relative to control; format: functional; design: scale not given: the % may be the effect or the level left
Outline: (§1)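 Rats placed in a darkened chamber within an open illuminated field; time to emerge measured 60 min after oral dosing (0.56–3 mg/kg), n = 8; percent decrease in exit latency versus vehicle-treated animals, p < 0.05 significance.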

[7] = Drug metabolism in bile duct cannulated Sprague-Dawley rat assessed as GSH adduct formation in urine at 20 mg/kg, po after 24 hrs by HPLC/UV/MS analysis; format: ADME, organism-based; design: dose 20 mg/kg, route oral; settings: in vivo
Outline: (§2)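 Male Sprague–Dawley bile duct cannulated rats (n = 3) dosed orally at 20 mg/kg in PEG/ethanol 90:10; vehicle-dosed controls (n = 3). Bile and urine pooled over 0–24 h, acetonitrile-precipitated and profiled by HPLC/UV/MS (Hydro-RP column, PDA 200–550 nm, positive-ion full and data-dependent scans).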

[8] = Metabolic stability in rat liver microsomes assessed as compound remaining at 3 uM after 10 mins by HPLC/UV/MS analysis; format: ADME, Microsome; settings: read-out: Stability
Outline: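 Pooled human or rat liver microsomes (1 mg/mL protein) with 3 μM compound and 1.3 mM NADPH in 100 mM sodium phosphate pH 7.4 at 37 °C; final 0.015% DMSO, 0.985% acetonitrile; stopped at 0 and 10 min, percent remaining by LC/MS/MS.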

[9] = Dissociation constant, pKa by spectrophotometric titration method; format: physicochemical
Outline: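 Spectrophotometric titration over pH 2–11 in varying acetonitrile/water mixtures, extrapolated to 0% cosolvent.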

[10] = target: T1, Corticotropin-releasing factor receptor 1 (Rattus norvegicus, UniProt P35353); experiment: Displacement of [125I]Tyr-o-CRF from CRF1 receptor in rat frontal cortex homogenate by binding titration assay; format: tissue-based
T1 sequence (P35353 whole entry): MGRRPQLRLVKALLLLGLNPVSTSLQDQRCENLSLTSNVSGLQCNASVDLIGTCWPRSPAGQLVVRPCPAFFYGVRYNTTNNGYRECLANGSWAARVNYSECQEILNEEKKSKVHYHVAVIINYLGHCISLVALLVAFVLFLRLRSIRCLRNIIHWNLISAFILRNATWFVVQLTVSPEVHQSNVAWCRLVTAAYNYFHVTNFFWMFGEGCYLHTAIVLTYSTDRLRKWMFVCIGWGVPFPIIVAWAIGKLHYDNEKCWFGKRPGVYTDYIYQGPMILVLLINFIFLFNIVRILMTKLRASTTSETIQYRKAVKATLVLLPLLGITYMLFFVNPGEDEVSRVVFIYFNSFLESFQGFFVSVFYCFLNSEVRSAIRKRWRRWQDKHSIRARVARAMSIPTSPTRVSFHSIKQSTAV

[11] = target: T2, Corticotropin-releasing factor receptor 1 (Homo sapiens, UniProt P34998); experiment: (§3) Antagonist activity at CRF1 receptor in human Y79 cells assessed as inhibition of CRF-stimulated cAMP production after 30 mins by HTRF analysis; format: functional, cell-based
T2 sequence (P34998 whole entry): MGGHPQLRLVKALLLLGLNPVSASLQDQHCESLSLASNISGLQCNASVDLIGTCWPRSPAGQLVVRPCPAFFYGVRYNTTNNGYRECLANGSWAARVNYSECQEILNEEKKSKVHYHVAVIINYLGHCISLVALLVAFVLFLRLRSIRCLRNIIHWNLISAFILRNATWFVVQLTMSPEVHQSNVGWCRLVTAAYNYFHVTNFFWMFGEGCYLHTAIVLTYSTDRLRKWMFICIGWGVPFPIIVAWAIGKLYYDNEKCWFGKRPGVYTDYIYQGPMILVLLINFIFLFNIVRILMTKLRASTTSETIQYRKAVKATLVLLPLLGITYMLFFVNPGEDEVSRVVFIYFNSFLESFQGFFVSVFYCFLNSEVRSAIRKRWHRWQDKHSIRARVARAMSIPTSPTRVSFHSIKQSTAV

[12] = target: T3, Corticotropin-releasing factor receptor 1 (Homo sapiens) (UniProt P34998); experiment: as §3; format: functional, cell-based
T3 sequence (whole entry): T2 sequence (P34998 whole entry)

[13] = Drug metabolism in bile duct cannulated Sprague-Dawley rat assessed as unchanged parent drug remaining in bile at 20 mg/kg, po after 24 hrs by HPLC/UV/MS analysis; format: ADME, organism-based; design: dose 20 mg/kg, route oral; settings: read-out: Activity; outline: as §2
[14] = Solubility in simulated intestinal fluid; format: physicochemical
Outline: (§4)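 Solubility measured in simulated gastric fluid and in simulated intestinal fluid (fed state).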

[15] = tested on: Liver microsomes; experiment: Metabolic stability in NADPH-fortified human liver microsomes assessed as GSH adduct formation at 10 uM after 30 mins by HPLC/UV/MS analysis; format: ADME, Microsome; settings: 0.5 h
Outline: (§5)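 Pooled rat or human liver microsomes 1 mg/mL, 10 μM substrate, 100 mM potassium phosphate pH 7.4, 37 °C, started with NADPH-regenerating system (1.3 mM NADP+, 3.3 mM glucose-6-phosphate, 3.3 mM MgCl2, 0.5 U/mL G6PDH); GSH 5 mM in trapping runs. Sampled 0 and 30 min, acetonitrile quench; abundance as UV peak area (330–340 nm) fraction of all drug-related components by HPLC/UV/MS.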

[16] = tested on: Rattus norvegicus; experiment: Anxiolytic activity in Sprague-Dawley rat assessed as decrease in exit latency at 0.56 mg/kg, po after 60 mins by defensive withdrawal test relative to control; format: functional; design: scale not given: the % may be the effect or the level left; outline: as §1
[17] = tested on: Rattus norvegicus; experiment: Total plasma concentration in Sprague-Dawley rat at 0.56 mg/kg, po after 1 to 3 hrs by LC/MS/MS analysis; format: ADME, organism-based; design: dose 0.56 mg/kg, route oral; settings: in vivo
[18] = Metabolic stability in NADPH-fortified rat liver microsomes assessed as parent compound remaining at 10 uM after 30 mins by HPLC/UV/MS analysis; format: ADME, Microsome; settings: read-out: Stability; outline: as §5
[19] = Solubility in simulated gastric fluid; format: physicochemical; outline: as §4
[20] = Aqueous solubility at pH 1; format: physicochemical
[21] = tested on: Rattus norvegicus; experiment: Toxicity in Sprague-Dawley rat at 20 mg/kg after 2 weeks; format: organism-based; design: dose 20 mg/kg; settings: in vivo, 336 h
[22] = tested on: Rattus norvegicus; experiment: Total plasma concentration in Sprague-Dawley rat at 1 mg/kg, po after 1 to 3 hrs by LC/MS/MS analysis; format: ADME, organism-based; design: dose 1 mg/kg, route oral; settings: in vivo
[23] = tested on: Rattus norvegicus; experiment: Neurotoxicity in Sprague-Dawley rat assessed as alteration of motor coordination up to 60 mg/kg by rotarod test; format: toxicity, organism-based; design: dose 60 mg/kg; settings: in vivo
[24] = Oral bioavailability in Sprague-Dawley rat at 10 mg/kg dosed as aqueous suspension of Labrafil M 1944CS/DMAC/polysorbate 80, 85:10:5 (v/v) after 0.25 to 24 hrs by LC/MS/MS analysis; format: ADME, organism-based; settings: in vivo
[25] = tested on: Rattus norvegicus; experiment: Plasma free concentration in Sprague-Dawley rat at 3 mg/kg, po after 1 to 3 hrs by LC/MS/MS analysis; format: ADME, organism-based; design: dose 3 mg/kg, route oral; settings: in vivo

COC[C@H](C1CC1)n1cc(C#N)nc(Nc2cc(C)c(OC(F)F)nc2C)c1=O
Cmax [1]: 880 nM
remaining at 10 min, 3 µM [2]: 74%
inhibition in vivo at 0.56 mg/kg [3]: 39%
half-life [4]: 9.3 h
Activity [5]: Non-toxic
Activity [6]: 56%
Activity [7]: 0.1%
remaining at 10 min, 3 µM [8]: 70%
pKa [9]: < 2
IC50 [10]: 0.86 nM
IC50 [11]: 1.9 nM
inhibition [12]: Dose-dependent effect
dose excreted at 24 h [13]: 3%
solubility [14]: 7.4 µg/mL (≈ 18.3 µM)
Activity [15]: 1%
Activity [16]: 7%
concentration [17]: 24 nM
remaining at 0.5 h, 10 µM [18]: 82%
solubility [19]: 15 µg/mL (≈ 37 µM)
solubility [20]: 3 µg/mL (≈ 7.4 µM)
Activity [21]: Non-toxic
concentration [22]: 45 nM
Activity [23]: Non-toxic
bioavailability [24]: 66%
Cp(f) [25]: 5 nM
